# Data as given in ChEMBL document CHEMBL2146467, “Generation and exploration of new classes of antitubercular agents: The optimization of oxazolines, oxazoles, thiazolines, thiazoles to imidazo[1,2-a]pyridines and isomeric 5,6-fused scaffolds” (Bioorg Med Chem, 2012).
# pIC50: −log10 of the molar value.
# Key:
# [1] = tested on: Mycobacterium tuberculosis; test: Antimycobacterial activity against Mycobacterium tuberculosis H37Rv ATCC 27294 culture in GAS media after 7 days by microplate alamar blue assay; type: functional; settings: H37Rv ATCC 27294, 168 h
# Summary of the method: (§1)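 Replicating Mtb H37Rv. The MIC is the concentration that inhibits growth of 90% of organisms. Media by line: GAS is glycerol-alanine-salts. GAST is iron-deficient glycerol-alanine-salts with Tween 80. 7H12 is 7H9 broth base with BSA, casein hydrolysate, catalase and palmitic acid. Values are reported in μM.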
# [2] = tested on: Mycobacterium tuberculosis; test: Antimycobacterial activity against Mycobacterium tuberculosis H37Rv ATCC 27294 culture in GAST media after 7 days by microplate alamar blue assay; type: functional; settings: H37Rv ATCC 27294, 168 h; summary of the method: as §1
# [3] = tested on: Mycobacterium tuberculosis; test: Antimycobacterial activity against Mycobacterium tuberculosis H37Rv ATCC 27294 culture in 7H12 media after 7 days by microplate alamar blue assay; type: functional; settings: H37Rv ATCC 27294, 168 h; summary of the method: as §1
# [4] = tested on: Mycobacterium tuberculosis; test: microbe, parasite or virus in culture; type: functional; settings: H37Rv
# Vero = test: Cytotoxicity against african green monkey Vero cells after 72 hrs by CellTiter assay; type: cell-based; settings: Chlorocebus sabaeus
# [5] = Chemical stability in simulated gastric fluid assessed as compound remaining at 50 uM after 15 mins by LC/MS analysis; type: physicochemical; settings: read-out: Stability
# [6] = Metabolic stability in Sprague-Dawley rat liver microsomes assessed as compound remaining at 20 uM after 15 mins by LC/MS analysis; type: ADME, Microsome; settings: read-out: Stability
# [7] = tested on: Mycobacterium tuberculosis; test: Antimycobacterial activity against drug-sensitive Mycobacterium tuberculosis isolate 2 after 14 days; type: functional; settings: isolate 2, 336 h
# [8] = tested on: Mycobacterium tuberculosis; test: Antimycobacterial activity against isoniazid-,rifampin-,ethambutol-,kanamycin-,paraaminosalicylic acid-resistant Mycobacterium tuberculosis after 14 days; type: functional; settings: 336 h
# Mycobacterium kansasii = test: Antimycobacterial activity against Mycobacterium kansasii; type: functional
# Mycobacterium avium = test: Antimycobacterial activity against Mycobacterium avium; type: functional
# Staphylococcus aureus = test: Antibacterial activity against Staphylococcus aureus; type: functional
# Escherichia coli = test: Antibacterial activity against Escherichia coli; type: functional
# [9] = tested on: Mycobacterium tuberculosis; test: Antimycobacterial activity against drug-sensitive Mycobacterium tuberculosis isolate 1 after 14 days; type: functional; settings: isolate 1, 336 h
# [10] = tested on: Mycobacterium tuberculosis; test: Antimycobacterial activity against isoniazid-,rifampin-,ethambutol-,pyrazinamide-,streptomycin-,kanamycin-,paraaminosalicylic acid-resistant Mycobacterium tuberculosis after 14 days; type: functional; settings: 336 h
Structure (SMILES),MIC90 [1] [µM],MIC90 [2] [µM],MIC90 [3] [µM],MIC90 [4] [µM],pIC50 (Vero),"remaining at 0.25 h, 50 µM [5] [%]","remaining at 0.25 h, 20 µM [6] [%]",MIC90 [7] [µM],MIC90 [8] [µM],MIC (Mycobacterium kansasii) [µM],MIC (Mycobacterium avium) [µM],MIC (Staphylococcus aureus) [µM],MIC (Escherichia coli) [µM],MIC90 [9] [µM],MIC90 [10] [µM]
O=C(OCc1ccccc1)[C@@H]1COC(c2ccccc2)=N1,4.9,4.4,16.6,63,< 3.89,1.7,2.8,–,–,–,–,–,–,–,–
O=C(OCc1ccccc1)c1coc(-c2ccccc2)n1,5.7,0.49,3.9,37,–,1.8,2.7,2.2,1.1,–,–,–,–,–,–
Cc1ccn2c(C(=O)NCc3ccccc3)c(C)nc2c1,0.7,2,2.3,54,< 3.89,100,90,–,–,1.3,1.3,> 50,> 50,–,–
O=C(OCc1ccccc1)c1csc(-c2ccccc2)n1,6,6.2,7.2,–,< 3.89,–,–,8.5,4.2,–,–,–,–,–,–
O=C(OCc1ccccc1)c1cc(-c2ccccc2)on1,2.2,–,0.8,28,< 4.30,–,–,–,–,–,–,–,–,–,–
Cc1ccn2c(C(=O)OCc3ccccc3)c(-c3ccccc3)nc2c1,< 0.195,–,< 0.195,21.7,< 4.30,–,–,–,–,–,–,–,–,–,–
Cc1ccn2c(C(=O)NCc3ccccc3)c(-c3ccccc3)nc2c1,0.6,–,2.9,> 50,< 4.30,–,–,–,–,–,–,–,–,–,–
Cc1ccn2c(C(=O)OCc3ccccc3)c(C)nc2c1,< 0.195,–,< 0.195,34.8,< 4.30,–,–,< 0.04,< 0.04,–,–,–,–,< 0.04,< 0.04
O=C(Nc1ccccc1)c1coc(-c2ccccc2)n1,11,28,–,50,< 3.89,–,–,–,–,–,–,–,–,–,–
NNC(=O)c1ccncc1 [ISONIAZID],0.22,–,0.37,> 512,< 3.89,–,–,–,–,–,–,–,–,–,–
O=[N+]([O-])c1cn2c(n1)OC[C@@H](OCc1ccc(OC(F)(F)F)cc1)C2 [PRETOMANID],–,–,–,–,–,–,–,> 13.9,0.45,–,–,–,–,0.45,0.45
